Measurements: ChEMBL document CHEMBL1141357, “Bioactive polychlorinated bibenzyls from the liverwort Riccardia polyclada” (J Nat Prod, 2007)

What was measured:
[1] = tested on: Cladosporium herbarum; test: Growth inhibition of Cladosporium herbarum at 0.07 mg after 72 hrs; assay type: functional; details: read-out: IZ
Summary of the method: (§1)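 TLC bioautography with a given dose applied per spot. Plates were sprayed with Cladosporium herbarum spores (5 × 10^5 cfu) in 4% malt extract medium. Growth-inhibition zones were read after 72 h at 27 °C.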

[2] = tested on: Spodoptera littoralis; test: Antifeedant activity against Spodoptera littoralis larvae at 10 ug/disk by disk-choice assay; assay type: functional
Summary of the method: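 Disk-choice feeding test with fifth-instar Spodoptera littoralis larvae at 10 µg/disk. Read-out is FR50: treated area eaten divided by 50% of the untreated area, scored when half of the untreated area had been eaten.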

[3] = tested on: Artemia salina; test: Toxicity against brine shrimp by lethality test; assay type: organism-based; details: in vivo
[4] = tested on: Cladosporium herbarum; test: Growth inhibition of Cladosporium herbarum at 0.05 mg after 72 hrs; assay type: functional; details: read-out: IZ; summary of the method: as §1
[5] = tested on: Cladosporium herbarum; test: Growth inhibition of Cladosporium herbarum at 0.25 mg after 72 hrs; assay type: functional; details: read-out: IZ; summary of the method: as §1

Row | Compound | zone of inhibition at 70 µg/disc [1] [mm] | FR50 [2] | LC50 [3] [ppm] | zone of inhibition at 50 µg/disc [4] [mm] | zone of inhibition at 250 µg/disc [5] [mm]
1 | COc1ccc(CCc2c(Cl)ccc(O)c2Cl)cc1Cl | 12 | 0.63 | 0.42 |  | 
2 | COc1ccc(CCc2c(Cl)cc(Cl)c(O)c2Cl)cc1Cl |  |  | 1.71 | 0 | 
3 | CC(=O)N1CCN(c2ccc(OC[C@H]3CO[C@](Cn4ccnc4)(c4ccc(Cl)cc4Cl)O3)cc2)CC1 [KETOCONAZOLE] |  |  | 14.9 |  | 15
4 | COc1ccc(CCc2c(Cl)ccc(O)c2Cl)cc1 |  |  | 0.44 | 22 | 
5 | Oc1ccc(CCc2c(Cl)cc(Cl)c(O)c2Cl)cc1Cl | 20 | 0.43 | 2.39 |  | 
